Measurements from PubChem BioAssay AID465 (The Scripps Research Institute Molecular Screening Center, 2006).
The campaign covered roughly 62,000 compounds. About 130 (0.21%) were called active. The sample holds actives, similar compounds and a random draw of the others, so the mix is not that of the screen.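 The calls were made as follows: active = inhibition above the mean of all tested compounds plus 3 SD (cut at about 40% in these data); inactive = the rest.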

Test: inhibitors of PMA/ionomycin-induced NF-kB reporter, primary screen, antigen receptor NF-kB inhibitor project, cell-based, HEK-293 luciferase reporter, luminescence (AID 465);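 also: 0% = stimulated DMSO wells and 100% = 10 µM reference inhibitor 5653914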
Conditions: HEK-293 NF-kB luciferase reporter, at 3 µM, stronger effect = higher value
In short: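 Signal: luciferase luminescence; Material: HEK-293 cells with stable firefly luciferase reporter driven by four HIV NF-kB elements; Probe or stimulus: PMA with ionomycin; Replication: tested once; Times: 1 h compound pretreatment, then 16 h stimulation at 37 °C, 5% CO2; Benchmarks: DMSO and 10 µM reference inhibitor; Evaluation: per-plate % inhibition versus controls.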

SMILES | inhibition
Cc1ccccc1CSCC(=O)NC(=O)NC(C)(C)C | -1.2% (inactive)
CCn1nnc(NC(=O)c2c(OC)cccc2OC)n1 | 10.1% (inactive)
Cc1cc(Cl)c(S(=O)(=O)NCCC(=O)O)cc1OCC(N)=O | 1.4% (inactive)
CCOC(=O)c1cc(C)sc1NC(=O)C1CCC1 | 0.1% (inactive)
CCCn1c(SCC(=O)Nc2cccc(C(=O)OCC)c2)nnc1-c1ccoc1C | -4.2% (inactive)
O=S(=O)(/C=C/c1ccccc1)NCCc1ccccn1 | 3.3% (inactive)
Cc1cc(C)c(NC(=O)CS(=O)CC(=O)Nc2cccnc2)c(C)c1 (stereo not drawn) | 18.1% (inactive)
CCN(CC)S(=O)(=O)c1ccc2nc(COC(=O)c3n[nH]c4ccccc34)[nH]c2c1 | 12.4% (inactive)
COc1cccc(NS(=O)(=O)c2ccc3[nH]cc(C(=O)NCCCOC(C)C)c(=O)c3c2)c1 | 9% (inactive)
O=C(O)CCC(=O)Nc1ccc(N2CCOCC2)cc1 | 7.6% (inactive)
COCCCN1C(=O)C(=O)/C(=C(/O)c2ccc3c(c2)CC(C)O3)C1c1cccnc1 (stereo not drawn) | 7.3% (inactive)
Cc1cccc(NC(=O)c2ccc3ccccc3n2)n1 | -33.4% (inactive)
Cc1nc(C)c(C(=O)Nc2ccc(C)c(F)c2)o1 | 19.9% (inactive)
O=C(Cc1cccs1)N1CCCC(c2nc(-c3ccc(S(=O)(=O)N4CCCC4)cc3)no2)C1 (stereo not drawn) | 6.1% (inactive)
CCC(=O)Nc1cccc(NC(=O)CSc2nnc(-c3ccc(NS(C)(=O)=O)cc3)n2C)c1 | 1.5% (inactive)
COCc1[nH]nc2c1C(C1C=CCCC1)C(C#N)=C(N)O2 (stereo not drawn) | -9.1% (inactive)
CCN(CC)C(=O)N1CCN(C(=O)c2ccc(C)cn2)CC1 | 4.3% (inactive)
O=C1NC(c2cc3c(cc2Cl)OCO3)Oc2ccccc21 (stereo not drawn) | 6.8% (inactive)
Cc1cc(C)cc(OCc2nnc(SCC(=O)OC3CCCCC3)o2)c1 | 17.6% (inactive)
O=c1cccc(-c2ccc(Br)cc2)o1 | 10.6% (inactive)
Cc1ccc(C(=O)Nc2nnc(-c3ccncc3)s2)o1 | 7.3% (inactive)

SMILES | inhibition
O=C(O)C1CCCN1S(=O)(=O)c1ccc2c(c1)CCC2 (stereo not drawn) | 15.4% (inactive)
CC(=O)Oc1ccc(C(=O)Nc2nccs2)cc1 | 11.8% (inactive)
Cc1cc(=O)oc(C)c1C(=O)NCc1ccc(F)cc1 | 4.5% (inactive)
CC1C(c2ccccc2)=[N+]([O-])C2(CCCC2)N1O (stereo not drawn) | 5.7% (inactive)
O=C1NC(Nc2nc3ccccc3s2)(C(F)(F)F)C(=O)N1C1CCCCC1 (stereo not drawn) | 50.1% (active)
O=C(O)CCCC(=O)Nc1ccccc1-n1ccnc1 | -1.2% (inactive)
Cc1cccc2cc(CN(Cc3cccs3)C(c3nnnn3C3CCCC3)C(C)C)c(=O)[nH]c12 (stereo not drawn) | 42% (active)
CCOc1cc(C(=O)N2CCc3cc(OC)c(OC)cc3C2)ccc1OC(F)F | 31.7% (inactive)
Cc1ccc(NC(=O)CCNS(=O)(=O)c2ccc3c(c2)oc(=O)n3C)cc1C | 13.6% (inactive)
COc1ccc(-c2nnn(Cc3nc(N)nc(N4CCCCC4)n3)n2)cc1 | 10.9% (inactive)
COCCNC(=O)CN(C(=O)CCC(=O)Nc1cc(C)on1)c1ccc(C)cc1C | 1.1% (inactive)
CCCOC(=O)Cc1c(O)c2ccccc2[nH]c1=O | 6.5% (inactive)
CCc1c(C)nc2cc(-c3cccs3)[nH]n2c1=O | 0.4% (inactive)
O=C(CCn1c(=O)oc2ccccc21)Nc1ccon1 | 6.5% (inactive)
CCCCOc1ccc(-c2ncc(C(=O)OCC)c(N)n2)cc1 | 5.2% (inactive)
COC(=O)c1ccccc1NC(=O)c1ccccc1NS(C)(=O)=O | 14.9% (inactive)
CC(=O)OC(C(=O)NCCc1ccccc1)c1cccnc1 (stereo not drawn) | 15.3% (inactive)
COC(=O)Nc1ccc(S(=O)(=O)N(C)CC(F)(F)C(F)F)cc1 | 3.4% (inactive)
CCOC(=O)N1CCN(C(=O)CN(c2ccc(C)c(C)c2)S(=O)(=O)c2ccccc2)CC1 | 10.2% (inactive)
CCCC(CCC(=O)OC)(C(=O)OCC)c1csc(N)n1 (stereo not drawn) | 2.1% (inactive)
CCOc1ccc(OCC)c(NC(=O)C(NS(=O)(=O)c2ccc3c(c2)oc(=O)n3C)C(C)C)c1 (stereo not drawn) | 12.5% (inactive)

SMILES | inhibition
CC(C)(C)OC(=O)c1c(N)n(CCCN2CCCC2=O)c2nc3ccccc3nc12 | 11.9% (inactive)
CNC(=O)CSc1nnc(CCc2ccccc2)n1-c1ccccc1 | 11.6% (inactive)
CCOC(=O)c1c(C)[nH]c(C(=O)NCc2ccccc2OC)c1C | -10.8% (inactive)
O=c1ccc2cc(S(=O)(=O)N3CCN(c4ccccc4)CC3)ccc2o1 | 10.7% (inactive)
O=C(Nn1cnc2ccccc2c1=O)c1ccc(F)cc1Cl | -16.4% (inactive)
CC(C)C(=O)N1CCN(CCN=CC2=C(O)CC(c3ccco3)CC2=O)CC1 (stereo not drawn) | 9.5% (inactive)
CC(=O)c1c(C)n([O-])c2ccccc2[n+]1=O | 12.7% (inactive)
Nc1ccc(-n2nncc2-c2ccco2)cc1 | 4% (inactive)
Oc1c(C(c2cccs2)N2CCN(c3ccc(F)cc3)CC2)sc2ncnn12 (stereo not drawn) | -1% (inactive)
Cc1cc(=O)n2c3c(cccc13)CCC2 | 7.5% (inactive)
Cc1ccc(-c2noc(CCC(=O)Nc3ccccc3N3CCN(C)CC3)n2)cc1 | -2% (inactive)
CCOc1ccc(OCC)c(NC(=O)C2CCN(S(=O)(=O)c3c(C)noc3C)CC2)c1 | 15.5% (inactive)
O=C(CN1C(=O)c2ccccc2S1(=O)=O)N1CCc2ccccc21 | 59% (active)
CC(Sc1nncs1)C(=O)NCc1ccc2c(c1)OCO2 (stereo not drawn) | -5.2% (inactive)
Cc1ccc(C)n1-c1ccncc1 | 4.5% (inactive)
O=C(CN1CCN(C(=O)c2ccco2)CC1)Nc1ccc(Cl)c(C(F)(F)F)c1 | 3.2% (inactive)
CCn1cc(C(=O)NC2CCCCCC2)c(=O)c2cc(S(=O)(=O)N3CCCCC3)ccc21 | 20.8% (inactive)
Cc1ccsc1C(=O)OCC(=O)c1cc2ccccc2o1 | 3.8% (inactive)
COc1ccc2c(Cl)c(-c3nnco3)sc2c1 | 26.5% (inactive)
CC(CCO)Nc1nc2c([nH]1)c(=O)n(C)c(=O)n2C (stereo not drawn) | 22.2% (inactive)
Cc1ccsc1C(=O)OCC(=O)c1cc(C)n(CC2CCCO2)c1C (stereo not drawn) | 55.2% (active)
